In ChEMBL document CHEMBL4706643 (J Med Chem, 2021):
Calls of active or inactive are those of the source. No cut-off for these calls is given here.

Columns and labels:
[1] = AUC (0 to infinity) in C57BL/6 mouse at 10 mg/kg, ip; format: ADME, organism-based; parameters: time infinity, route intraperitoneal, dose 10 mg/kg; settings: in vivo
In short: (§1)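 Male C57BL/6 mice, n = 3, dosed IV at 5 mg/kg, IP at 10 mg/kg or by oral gavage (PO) at 10 mg/kg. All doses formulated in DMSO:cremophor:0.9% NaCl = 5:5:90. AUC from time zero to infinity (h*ng/mL) was derived from plasma drug levels and is reported as the mean of the males.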

[2] = tested on: Hepatitis delta virus; experiment: Antiviral activity against HDV infected in C57B/L transgenic mouse harbouring human NTCP assessed as decrease in viral RNA levels in liver at 40 mg/kg, ip administered for 2 consecutive days followed by HDV challenge at day 2 and measured at day 8 post infection by qPCR analysis; format: functional, organism-based; settings: time 8.0 day
In short: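 Neonatal hNTCP-transgenic C57B/L mice received 40 mg/kg i.p. before HDV inoculation, either once or on two consecutive days (n = 4 per group; vehicle group n = 5). HDV was given at 5 × 10⁹ Geq i.p. on day 9 after birth, and mice were sacrificed on day 15. Liver RNA was assayed by RT-qPCR on cDNA from 20 ng RNA, with NTCP mRNA also measured. Group medians are shown.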

[3] = Clearance in C57BL/6 mouse at 5 mg/kg, iv; format: ADME, organism-based; settings: in vivo
In short: (§2)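 Male C57BL/6 mice (n = 3), single dose IV 5 mg/kg, IP 10 mg/kg or PO 10 mg/kg in DMSO:cremophor:0.9% NaCl 5:5:90; plasma parameters reported as means.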

[4] = biological target: T1, Hepatic sodium/bile acid cotransporter (Homo sapiens, UniProt Q14973); experiment: Inhibition of Myr95F binding to human NTCP expressed in HepG2 cells assessed as decrease in cell membrane staining at 1 uM incubated for 2 hrs by fluorescence staining based analysis; settings: hepg2, 2 h
T1 sequence (Q14973 whole entry): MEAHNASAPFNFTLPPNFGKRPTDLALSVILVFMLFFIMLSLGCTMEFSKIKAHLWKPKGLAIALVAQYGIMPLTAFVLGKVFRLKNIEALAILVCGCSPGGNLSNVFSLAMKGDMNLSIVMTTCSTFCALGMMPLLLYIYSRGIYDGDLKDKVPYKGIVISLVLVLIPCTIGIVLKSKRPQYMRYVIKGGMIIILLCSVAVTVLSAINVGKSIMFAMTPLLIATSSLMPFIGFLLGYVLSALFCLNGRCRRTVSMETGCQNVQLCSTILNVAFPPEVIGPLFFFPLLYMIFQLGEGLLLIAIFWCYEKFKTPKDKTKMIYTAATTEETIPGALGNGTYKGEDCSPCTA
In short: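 HepG2-NTCP cells stained with fluorescent Myr59F pre-S1 peptide in presence of DMSO, compound (1 μM) or Myr47 (200 nM); membrane staining intensity quantified.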

[5] = Cmax in C57BL/6 mouse at 10 mg/kg, po; format: ADME, organism-based; parameters: route oral, dose 10 mg/kg; settings: in vivo; in short: as §2
[6] = tested on: HepG2; experiment: Antiviral activity against HBV genotype C infected in human HepG2-NTCP cells assessed as reduction in HBeAg secretion at 2 uM cells inoculated with virus for 4 hrs at room temperature and 37 degree C for 24 hrs followed inoculum changed with PMM medium for every 2 days until day 5 post infection by ELISA; format: functional, cell-based; settings: time 28.0 hrs
In short: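 HepG2-NTCP cells seeded 4–6 h, then primary maintenance medium 20–24 h; virus inoculum plus compound dilutions 4 h at room temperature, then 37 °C 24 h; medium changed every 2 days to PMM with 2% FBS until day 5 post infection. Secreted HBeAg measured by ELISA; IC50 by nonlinear regression from six or more points, three repeats.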

[7] = Half life in C57BL/6 mouse plasma at 5 mg/kg, iv; format: ADME, organism-based; in short: as §2
[8] = tested on: Hepatitis B virus; experiment: Antiviral activity against HBV infected in human HepG2-NTCP cells assessed as reduction in HBeAg secretion cells inoculated with virus for 4 hrs at room temperature and 37 degree C for 24 hrs followed inoculum changed with PMM medium for every 2 days until day 5 post infection by ELISA; format: functional, organism-based
[9] = tested on: Hepatitis B virus; experiment: Antiviral activity against HBV infected in primary human hepatocytes; format: functional, organism-based; settings: Hepatocyte
[10] = tested on: Hepatitis delta virus; experiment: Antiviral activity against HDV infected in NTCP-edited FVB mouse assessed as decrease in viral RNA levels in liver at 30 mg/kg, po administered for 8 days via gavage followed by HDV challenge at day 2 and measured at day 8 post infection by qPCR analysis; settings: time 8.0 day
[11] = Half life in C57BL/6 mouse at 10 mg/kg, ip; format: ADME, organism-based; settings: in vivo; in short: as §2
[12] = AUC (0 to infinity) in C57BL/6 mouse at 5 mg/kg, iv; format: ADME, organism-based; parameters: time infinity, route intravenous, dose 5 mg/kg; settings: in vivo; in short: as §1

For `CC[C@@H]1NC(=O)[C@H]([C@@H]2O[C@@H](Sc3cccc(OCc4ccccc4)c3)C[C@H]2C)N(C)C(=O)[C@H](C(C)C)N(C)C(=O)[C@H](CC(C)C)N(C)C(=O)[C@H](CC(C)C)N(C)C(=O)[C@@H](C)NC(=O)[C@H](C)NC(=O)[C@H](CC(C)C)N(C)C(=O)[C@H](C(C)C)NC(=O)[C@H](CC(C)C)N(C)C(=O)CN(C)C1=O`, the AUC(0-inf) [1] was 87400 ng·h/mL, the Activity [2] was “Active” and the clearance [3] was 2.1 mL/min/kg. For the same compound, the “inhibition (INH)” value [4] was “Active”, the Cmax [5] was 2290 ng/mL and the Activity [6] was “Active”. The half-life [7] was 6.03 h, the IC50 [8] was 110 nM and the IC50 [9] was 59 nM. The Activity [10] was “Active”, the half-life [11] was 5.68 h and the AUC(0-inf) [12] was 39700 ng·h/mL.
